Screening data: PubChem BioAssay, Sanford-Burnham Center for Chemical Genomics
An excerpt weighted towards active compounds, which were near 0.72% of everything screened.
hIAP block = blocks human intestinal alkaline phosphatase | purified IAP, CDP-Star luminescence, 30 min | inhibition, % at 10 µM | 330,000 tested, 0.12% active;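 active = inhibition reaching a set limit with compound at 10 µM in the primary screen, cut at about 35% in these data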
Target sequence (P09923 whole entry, looked up): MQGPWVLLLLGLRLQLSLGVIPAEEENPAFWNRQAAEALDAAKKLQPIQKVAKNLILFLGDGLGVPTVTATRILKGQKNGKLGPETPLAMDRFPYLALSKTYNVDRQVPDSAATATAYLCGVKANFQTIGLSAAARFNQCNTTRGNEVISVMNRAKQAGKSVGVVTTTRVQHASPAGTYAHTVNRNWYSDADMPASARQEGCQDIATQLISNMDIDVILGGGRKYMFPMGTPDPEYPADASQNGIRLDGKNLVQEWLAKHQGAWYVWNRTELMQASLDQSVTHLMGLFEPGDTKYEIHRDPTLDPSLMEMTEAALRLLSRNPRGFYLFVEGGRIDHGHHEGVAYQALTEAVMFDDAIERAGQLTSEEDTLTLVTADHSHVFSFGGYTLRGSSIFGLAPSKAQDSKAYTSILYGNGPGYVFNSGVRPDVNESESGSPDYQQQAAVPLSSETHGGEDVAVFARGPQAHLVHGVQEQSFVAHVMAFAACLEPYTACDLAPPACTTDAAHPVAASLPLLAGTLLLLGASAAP
bIAP activator = increases bovine intestinal alkaline phosphatase activity | AID 1016 | activation factor at 20 µM | purified bovine IAP, CDP-star luminescence, 30 min; stronger effect = higher value; fold of DMSO-control signal, blank-subtracted | 200,000 tested, 0.17% active;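 active = activation factor of 2 or more at 20 µM, a signal rise over negative controls twice the positive control's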
bIAP inh = intestinal alkaline phosphatase (bovine) inhibition. AID 1019. purified bovine IAP, CDP-star luminescence, 30 min. 190,000 tested, under 10 active. inhibition, % at 20 µM;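 active = over 50% inhibition of intestinal alkaline phosphatase at 20 µM in the single-dose screen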
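System: purified bovine intestinal alkaline phosphatase (IAP) enzyme; Input: IAP diluted 1/65,000,000 in the well; Measured by: CDP-star luminescence signal; Compound dosing: 20 µM single dose; Incubation: 30 min reaction at room temperature.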
mIAP block = mouse IAP inhibition; purified mouse IAP, CDP-Star luminescence, 30 min; inhibition, % at 10 µM; 330,000 tested, 0.2% active; AID 2806;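 active = inhibition of at least 40% at 10 µM in the primary screen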
mIAP act = mouse IAP activation | muIAP, CDP-Star luminescence, 30 min; stronger effect = higher value; 1 = vehicle-only enzyme signal, 0 = enzyme-free wells | activation factor at 10 µM | 330,000 tested, 0.24% active | AID 2805;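 active = activation factor of at least 2 at 20 µM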
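System: Mouse IAP enzyme | Also added: CDP-Star substrate | Dosing: Compounds dispensed in DMSO | Schedule: 30 min enzyme-substrate-compound incubation at room temperature | Technique: Chemiluminescence readout | Control set: DMSO-only wells and no-enzyme negative control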
hIAP act = increases human intestinal alkaline phosphatase activity | activation factor at 10 µM | P09923 | AID 2524 | 330,000 tested, 0.16% active | purified human IAP, CDP-Star luminescence, 30 min; stronger effect = higher value; 1 = vehicle-only enzyme, 0 = enzyme-free background;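 active = activation factor of the enzyme at least 2-fold when tested at 20 µM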
Numbers stand for hits; – = inactive; · = not tested or not shown.

SMILES	hIAP block	bIAP activator	bIAP inh	mIAP block	mIAP act	hIAP act
COc1cc(CC(NC(C)=O)C(=O)NC2CCN(S(=O)(=O)c3ccc(NC(C)=O)cc3)CC2)cc(OC)c1 (stereo not drawn)	–	·	·	–	–	–
COCCn1cnnc1SCC(=O)Nc1sc2c(c1C#N)CCC2	–	·	·	–	–	–
COC(=O)Nc1ccc(S(=O)(=O)Nc2ccc(O)cc2)cc1	–	2.4	–	–	–	–
c1ccc(-c2cc3c(ccc4nonc43)nn2)cc1	–	–	–	–	–	–
c1ccc(CNc2c3c(nc4ncnn24)CCCC3)nc1	–	4.8	–	–	–	–
CC(C)c1nn2c(=O)cc(COc3cccc(NC(=O)c4ccco4)c3)nc2s1	–	·	·	–	–	–
COc1ccc(NC(=O)Nc2ccc3c(c2)C(=O)N([C@H](C)CO)C[C@H](C)[C@@H](CN(C)C(=O)Nc2ccccc2)O3)cc1	–	·	·	–	2.85	–
C/C=N/NC(=O)c1cc(Br)ccc1O	–	–	–	–	–	–
COc1ccccc1NC(=O)C1CCCN(c2cnccn2)C1 (stereo not drawn)	–	·	·	–	–	–
CCn1ccnc1CNCc1cn(-c2cc(C)ccc2C)nc1-c1ccccc1	–	2.7	–	–	–	–
Cc1c(/C=N/NC(=O)CNc2ccccc2)c2ccccn2c1C(=O)c1ccc(Cl)cc1	–	10	–	–	–	–
CCc1ccc(-c2nc(CN3CCC(C(=O)NCCN(CC)c4ccccc4)CC3)c(C)o2)cc1	–	4.4	–	–	2.01	–
O=C(N/N=C/c1ccc(OC(=O)c2ccccc2Cl)cc1)c1ccccn1	–	·	·	–	–	–
Cc1cccc(-c2nc(NCCCN3CCOCC3)c3ccccc3n2)c1	–	–	–	–	–	–
CC1CC(C)CN(S(=O)(=O)c2ccc(NC(=O)[C@@H]3CCCN3C(=O)c3cccs3)cc2)C1 (stereo partly drawn)	–	·	·	50	–	–
CCCn1c(C(O)c2ccc3c(c2)OCO3)nc2ccccc21 (stereo not drawn)	–	5.8	–	–	–	–
COc1ccc(C(CC(=O)Nc2cc(OC)cc(OC)c2)n2cccc2)cc1 (stereo not drawn)	–	–	–	–	2.22	–
CC(C)(C)c1ccc(/C=N/NC(=S)Nc2cccnc2)cc1	–	–	–	–	–	–
COc1ccc(S(=O)(=O)N2CCCC(C(=O)Nc3cccc(C(C)=O)c3)C2)cc1 (stereo not drawn)	–	2.5	–	–	–	–
COc1cc2c(cc1OC)CN(C(=O)C1CCCN1S(=O)(=O)c1ccc(F)cc1)CC2 (stereo not drawn)	–	·	·	–	–	–
COCCn1nnnc1C(c1cc2c(C)cc(C)cc2[nH]c1=O)N1CCCCCC1 (stereo not drawn)	–	–	–	–	–	–
N#Cc1c(N)sc(=S)c2c1CCCCC2	–	–	–	48	–	–
O=C(Nc1ccc(Cl)cc1)Nc1ccc(-c2cnco2)cc1	–	·	·	–	2	–
COc1ccc(C)cc1NC(=O)CCS(=O)(=O)c1cc2c(cc1Cl)NC(=O)CO2	–	·	·	–	–	–
C[C@H](CO)N1C[C@H](C)[C@@H](CN(C)C(=O)Nc2ccccc2)Oc2ccc(NC(=O)NC3CCCCC3)cc2C1=O	–	·	·	–	2.08	–
SMILES	hIAP block	bIAP activator	bIAP inh	mIAP block	mIAP act	hIAP act
O=C(NC1CC2CCCC(C1)N2C1CC1)NC12CC3CC(CC(C3)C1)C2 (stereo not drawn)	·	3.1	–	·	·	·
CC(NC(=O)NC1CCCCC1)C(c1cccs1)N1CCN(c2ccccc2)CC1 (stereo not drawn)	–	–	–	–	2	–
O=C(Nc1nc(-c2ccco2)c(-c2ccco2)s1)c1cnccn1	–	·	·	43.6	–	–
CC(C)N(Cc1nc2ccccc2[nH]1)C(C)C	–	–	–	–	–	–
Cc1ccc(-n2cnc3cc(NCc4cccs4)ccc32)cc1	–	22	–	–	–	–
CC(C)CC(=O)c1c[nH]c(C(=O)NCc2ccc(F)cc2)c1	–	·	·	–	–	–
NC1=NC2(CCC(c3ccccc3)CC2)n2c(nc3ccccc32)N1 (stereo not drawn)	–	2.9	–	–	–	–
O=C(CSC(=S)N1CCN(c2ccccc2)CC1)Nc1nc(-c2ccccc2)c(-c2ccccc2)o1	–	2.2	–	–	–	–
CCN(CCNC(=O)C1CCN(Cc2nc(-c3ccc(Cl)cc3)oc2C)CC1)c1ccccc1	–	–	–	–	–	–
O=C(Nc1ccc(Cl)c(Cl)c1)O/N=C/c1ccncc1	–	–	–	–	2.4	–
Cc1ccc(CNC(=O)Nc2ccc3c(c2)N(C)C(=O)CS3)cc1	–	–	–	–	2.1	–
CC(=O)c1cccc(NC(=S)NCc2ccccc2)c1	–	·	·	–	–	–
Cc1ccc(S(=O)(=O)/N=C2/NC(=O)/C(=C\c3ccccc3)S2)cc1	–	·	·	–	–	–
OC[C@@H]1[C@@H](c2ccc(Cl)cc2)C(c2ccc(F)cc2)=NN1c1ccccc1	·	·	·	–	2.02	·
CC1=Nc2ccccc2N=C(NC(=O)CSC(=S)N2CCCCC2)C1c1ccccc1 (stereo not drawn)	–	·	·	–	–	–
O=C(NC(=S)N1CCCCC1)C12CC3CC(CC(C3)C1)C2	–	–	–	–	–	–
O=C(Nc1ccc(F)cc1)Nc1cc(S(=O)(=O)N2CCOCC2)ccc1N1CCCC1	–	–	–	–	–	–
Cn1cc(C(=O)Nc2ccc(Cl)cc2)c(C(F)(F)F)n1	–	–	–	–	–	–
COc1cc(C(=O)NCC2CCCO2)cc(Br)c1OCc1ccccc1 (stereo not drawn)	–	·	·	–	–	–
Cc1cc(C)nc(Nc2n[nH]c(COc3ccccc3)n2)n1	–	–	–	–	–	–
O=C(O)CCCN1C(=O)/C(=C\c2ccco2)SC1=S	·	–	–	·	·	·
CCCC(=O)OCCNc1cc(Sc2nc3ccccc3[nH]2)c2nonc2c1[N+](=O)[O-]	–	3.5	–	–	–	–
Cc1cc(C)c(O)c(-c2cc(C(=O)NCCc3ccc(S(N)(=O)=O)cc3)[nH]n2)c1	–	·	·	–	–	–
COc1ccc(C2CC(c3ccccc3)=NN2c2ccc(C(N)=O)cc2)cc1 (stereo not drawn)	–	·	·	–	2.83	–
